Values after ≈ are worked out from the molar mass of the structure shown.
What was measured:
Punta Toro virus = experiment: Antiviral activity against Punta Toro virus infected in african green monkey Vero cells assessed as protection against virus-induced cytopathogenicity; format: functional
Sindbis virus = experiment: Antiviral activity against Sindbis virus infected in african green monkey Vero cells assessed as protection against virus-induced cytopathogenicity; format: functional
Coxsackievirus B4 [1] = experiment: Antiviral activity against Coxsackievirus B4 infected in african green monkey Vero cells assessed as protection against virus-induced cytopathogenicity; format: functional; settings: Enterovirus B
Human alphaherpesvirus 1 [2] = experiment: Antiviral activity against acyclovir-resistant thymidine kinase-deficient HSV1 KOS infected in human HEL cells assessed as protection against virus-induced cytopathogenicity; format: functional; settings: Human alphaherpesvirus 1, KOS
[3] = system: Human immunodeficiency virus 2; experiment: Antiviral activity against HIV-2 ROD infected human MT4 cells assessed as protection against virus-induced cytopathogenicity; format: functional, organism-based; settings: Human immunodeficiency virus 2, ISOLATE ROD
Outline: (§1)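 HIV-1 (IIIB) or HIV-2 (ROD) infection of MT-4 cells, scored as protection against virus-induced cytopathicity. IC50 was derived from protection.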

Human alphaherpesvirus 3 [4] = experiment: Antiviral activity against thymidine kinase deficient Varicella Zoster Virus 07/1 infected in HEL cells assessed as reduction in virus plaque formation; format: functional, organism-based; settings: Human alphaherpesvirus 3, 07/1, HEL
Outline: (§2)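 Plaque reduction in HEL cells against CMV (AD-169, Davis) or VZV (TK⁺ OKA, TK⁻ 07/1), using a virus input of 20 PFU. EC50 is the concentration that reduced plaque formation by 50%.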

[5] = system: Vesicular stomatitis virus; experiment: Antiviral activity against Vesicular stomatitis virus infected in human HeLa cells assessed as protection against virus-induced cytopathogenicity; format: functional
[6] = Cytotoxicity against Varicella Zoster Virus infected human […] cells assessed as change in cell morphology; format: cell-based
[7] = Cytotoxicity against HIV-1 3B infected human MT4 cells; format: cell-based; settings: HIV-1 3B-infected MT4 cells
[8] = Cytotoxicity against HEL cells assessed as change in cell morphology; format: cell-based; settings: human
Outline: (§3)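 HEL cell cultures examined under the microscope. Minimal cytotoxic concentration (MCC) is the concentration that causes a microscopically detectable alteration of cell morphology. Compounds were tested at subtoxic concentrations alongside the antiviral tests.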

[9] = system: Mammalian orthoreovirus 1; experiment: Antiviral activity against Reovirus 1 infected in african green monkey Vero cells assessed as protection against virus-induced cytopathogenicity; format: functional
Human alphaherpesvirus 2 = experiment: Antiviral activity against Herpes simplex virus 2 infected in HEL cells assessed as protection against in virus-induced cytopathogenicity; format: functional
[10] = Cytotoxicity against Cytomegalovirus infected HEL cells assessed as change in cell morphology; format: cell-based; settings: human; outline: as §3
Coxsackievirus B4 [11] = experiment: Antiviral activity against Coxsackievirus B4 infected in human HeLa cells assessed as protection against virus-induced cytopathogenicity; format: functional; settings: Enterovirus B
[12] = system: Respiratory syncytial virus; experiment: Antiviral activity against RSV infected in human HeLa cells assessed as protection against virus-induced cytopathogenicity; format: functional
HeLa = experiment: Cytotoxicity against human HeLa cells assessed as change in cell morphology; format: functional
Outline: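 The minimum cytotoxic concentration (MCC) is the concentration causing a microscopically detectable alteration of cell morphology in the uninfected host cell culture.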

[13] = Cytotoxicity against Cytomegalovirus infected HEL cells assessed as reduction in cell growth; format: cell-based; settings: human
[14] = Cytotoxicity against african green monkey Vero cells assessed as change in cell morphology; format: cell-based; settings: chlorocebus sabaeus
Outline: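 Vero cell cultures were used for the broad-spectrum antiviral screen. The MCC endpoint is the lowest concentration that causes a microscopically detectable alteration of cell morphology. Activity was called when 5 × MIC < MCC.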

Human respirovirus 3 = experiment: Antiviral activity against Parainfluenza-3 virus infected in african green monkey Vero cells assessed as protection against virus-induced cytopathogenicity; format: functional
Cytomegalovirus = experiment: Antiviral activity against Cytomegalovirus Davis infected in HEL cells assessed as reduction in virus plaque formation; format: functional, organism-based; settings: Human betaherpesvirus 5, Davis; outline: as §2
[15] = system: Human immunodeficiency virus 1; experiment: Antiviral activity against HIV-1 3B infected human MT4 cells assessed as protection against virus-induced cytopathogenicity; format: functional, organism-based; settings: Human immunodeficiency virus 1, 3B; outline: as §1
[16] = Cytotoxicity against Varicella Zoster Virus infected human […] cells assessed as reduction in cell growth; format: cell-based
Human alphaherpesvirus 1 [17] = experiment: Antiviral activity against HSV1 KOS infected in HEL cells assessed as protection against virus-induced cytopathogenicity; format: functional; settings: Human alphaherpesvirus 1, KOS
[18] = system: Vesicular stomatitis virus; experiment: Antiviral activity against sVesicular stomatitis virus infected in HEL cells assessed as protection against virus-induced cytopathogenicity; format: functional
Human alphaherpesvirus 3 [19] = experiment: Antiviral activity against Varicella Zoster Virus OKA infected in HEL cells assessed as reduction in virus plaque formation; format: functional, organism-based; settings: Human alphaherpesvirus 3, OKA; outline: as §2
Human betaherpesvirus 5 = experiment: Antiviral activity against Cytomegalovirus AD169 infected in HEL cells assessed as reduction in virus plaque formation; format: functional, organism-based; settings: Human betaherpesvirus 5, AD169, HEL; outline: as §2

CS(=O)(=O)Nc1ccc(NC(=S)NCCc2ccccc2)cc1Oc1ccccc1
MIC50 (Punta Toro virus): > 1.6 µg/mL
MIC50 (Sindbis virus): > 1.6 µg/mL
MIC50 (Coxsackievirus B4 [1]): > 1.6 µg/mL
MIC50 (Human alphaherpesvirus 1 [2]): > 8 µg/mL
IC50 [3]: > 20.8 µg/mL
EC50 (Human alphaherpesvirus 3 [4]): > 20 µg/mL
MIC50 [5]: > 8 µg/mL
CC50 [6]: ≥ 100 µg/mL
CC50 [7]: 20.8 µg/mL (≈ 47.1 µM)
MCC [8]: 40 µg/mL
MIC50 [9]: > 1.6 µg/mL
MIC50 (Human alphaherpesvirus 2): > 8 µg/mL
CC50 [10]: 100 µg/mL (≈ 226 µM)
MIC50 (Coxsackievirus B4 [11]): > 8 µg/mL
MIC50 [12]: > 8 µg/mL
MCC (HeLa): 40 µg/mL
CC50 [13]: 48 µg/mL (≈ 109 µM)
MCC [14]: 8 µg/mL
MIC50 (Human respirovirus 3): > 1.6 µg/mL
EC50 (Cytomegalovirus): > 20 µg/mL
IC50 [15]: > 20.8 µg/mL
CC50 [16]: 48 µg/mL (≈ 109 µM)
MIC50 (Human alphaherpesvirus 1 [17]): > 8 µg/mL
MIC50 [18]: > 8 µg/mL
EC50 (Human alphaherpesvirus 3 [19]): > 20 µg/mL
EC50 (Human betaherpesvirus 5): > 20 µg/mL

Nc1nc2c(ncn2COCCO)c(=O)[nH]1 [ACYCLOVIR]
MIC50 (Human alphaherpesvirus 1 [2]): 50 µg/mL (≈ 222 µM)
MCC [8]: > 250 µg/mL
MIC50 (Human alphaherpesvirus 2): 0.4 µg/mL (≈ 1.78 µM)
MIC50 [18]: > 250 µg/mL

CS(=O)(=O)Nc1ccc(NC(=S)NCCc2ccc(Cl)cc2)cc1Oc1ccccc1
MIC50 (Punta Toro virus): > 20 µg/mL
MIC50 (Sindbis virus): > 20 µg/mL
MIC50 (Coxsackievirus B4 [1]): > 20 µg/mL
MIC50 (Human alphaherpesvirus 1 [2]): > 100 µg/mL
IC50 [3]: > 14.8 µg/mL
MIC50 [5]: > 20 µg/mL
CC50 [7]: 14.8 µg/mL (≈ 31.2 µM)
MCC [8]: > 100 µg/mL
MIC50 [9]: > 20 µg/mL
MIC50 (Human alphaherpesvirus 2): > 100 µg/mL
MIC50 (Coxsackievirus B4 [11]): > 20 µg/mL
MIC50 [12]: > 20 µg/mL
MCC (HeLa): 100 µg/mL
MCC [14]: 100 µg/mL
MIC50 (Human respirovirus 3): > 20 µg/mL
IC50 [15]: > 14.8 µg/mL
MIC50 (Human alphaherpesvirus 1 [17]): > 100 µg/mL
MIC50 [18]: > 100 µg/mL

Nc1nc2c(ncn2COC(CO)CO)c(=O)[nH]1 [GANCICLOVIR]
MIC50 (Human alphaherpesvirus 1 [2]): 2.4 µg/mL (≈ 9.4 µM)
EC50 (Human alphaherpesvirus 3 [4]): 15 µg/mL (≈ 58.8 µM)
CC50 [6]: > 50 µg/mL
MCC [8]: > 100 µg/mL
MIC50 (Human alphaherpesvirus 2): 0.0064 µg/mL (≈ 0.0251 µM)
CC50 [10]: 400 µg/mL (≈ 1570 µM)
CC50 [13]: 80 µg/mL (≈ 313 µM)
EC50 (Cytomegalovirus): 1.7 µg/mL (≈ 6.66 µM)
CC50 [16]: 190 µg/mL (≈ 744 µM)
MIC50 (Human alphaherpesvirus 1 [17]): 0.032 µg/mL (≈ 0.125 µM)
MIC50 [18]: > 100 µg/mL
EC50 (Human alphaherpesvirus 3 [19]): 1 µg/mL (≈ 3.92 µM)
EC50 (Human betaherpesvirus 5): 1.4 µg/mL (≈ 5.49 µM)

NC(=O)c1ncn([C@@H]2O[C@H](CO)[C@@H](O)[C@H]2O)n1 [RIBAVIRIN]
MIC50 (Punta Toro virus): 250 µg/mL (≈ 1020 µM)
MIC50 (Sindbis virus): > 250 µg/mL
MIC50 (Coxsackievirus B4 [1]): > 250 µg/mL
MIC50 (Human alphaherpesvirus 1 [2]): > 250 µg/mL
MIC50 [5]: 30 µg/mL (≈ 123 µM)
MCC [8]: > 250 µg/mL
MIC50 [9]: 150 µg/mL (≈ 614 µM)
MIC50 (Human alphaherpesvirus 2): 250 µg/mL (≈ 1020 µM)
MIC50 (Coxsackievirus B4 [11]): 150 µg/mL (≈ 614 µM)
MIC50 [12]: 50 µg/mL (≈ 205 µM)
MCC (HeLa): > 250 µg/mL
MCC [14]: > 250 µg/mL
MIC50 (Human respirovirus 3): 150 µg/mL (≈ 614 µM)
MIC50 (Human alphaherpesvirus 1 [17]): 250 µg/mL (≈ 1020 µM)
MIC50 [18]: 150 µg/mL (≈ 614 µM)

CCCNC(=S)Nc1ccc(NS(C)(=O)=O)c(Oc2ccccc2)c1
MIC50 (Punta Toro virus): > 8 µg/mL
MIC50 (Sindbis virus): > 8 µg/mL
MIC50 (Coxsackievirus B4 [1]): > 8 µg/mL
MIC50 (Human alphaherpesvirus 1 [2]): > 40 µg/mL
IC50 [3]: > 89.3 µg/mL
EC50 (Human alphaherpesvirus 3 [4]): > 20 µg/mL
MIC50 [5]: > 40 µg/mL
CC50 [6]: 100 µg/mL (≈ 263 µM)
CC50 [7]: 89.3 µg/mL (≈ 235 µM)
MCC [8]: 200 µg/mL
MIC50 [9]: > 8 µg/mL
MIC50 (Human alphaherpesvirus 2): > 40 µg/mL
CC50 [10]: > 100 µg/mL
MIC50 (Coxsackievirus B4 [11]): > 40 µg/mL
MIC50 [12]: 40 µg/mL (≈ 105 µM)
MCC (HeLa): 200 µg/mL
CC50 [13]: 56 µg/mL (≈ 148 µM)
MCC [14]: 40 µg/mL
MIC50 (Human respirovirus 3): > 8 µg/mL
EC50 (Cytomegalovirus): 54.7 µg/mL (≈ 144 µM)
IC50 [15]: > 89.3 µg/mL
CC50 [16]: 56 µg/mL (≈ 148 µM)
MIC50 (Human alphaherpesvirus 1 [17]): > 40 µg/mL
MIC50 [18]: > 40 µg/mL
EC50 (Human alphaherpesvirus 3 [19]): > 20 µg/mL
EC50 (Human betaherpesvirus 5): 54.7 µg/mL (≈ 144 µM)

Nc1ccn(C[C@@H](CO)OCP(=O)(O)O)c(=O)n1.O.O [CIDOFOVIR]
EC50 (Human alphaherpesvirus 3 [4]): 12.6 µg/mL
CC50 [6]: > 50 µg/mL
CC50 [10]: 400 µg/mL
CC50 [13]: 57 µg/mL
EC50 (Cytomegalovirus): 0.37 µg/mL
CC50 [16]: 244 µg/mL
EC50 (Human alphaherpesvirus 3 [19]): 0.0095 µg/mL
EC50 (Human betaherpesvirus 5): 0.24 µg/mL
